Series [1] can be described thus: Binding affinity to 5'-biotin-d [GCGTCCACCCTCCCTGCCCCGCCGCCCCCCCITCTCCCAGC]-3' i-motif DNA (unknown origin) by surface plasmon resonance assay. The gist of the method:
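SPR: biotinylated oligomers were captured on a neutravidin chip at ~1000 RU, with a blank reference cell. Running buffer was 20 mM MES pH 5.5, 100 mM KCl, 0.05% Tween-20 for the i-motif, or 50 mM Tris-HCl pH 7.4, 100 mM KCl for the G-quadruplex. Ligand was injected at 0–10 μM (six concentrations), with 200 s association and 300 s dissociation at 25 °C.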

For series [2], the target named is Quadruplex DNA. Nature of the series: Binding affinity to FAM-labeled 5'-biotin-d [GCTGGGAGAAGGGGGGGCGGCGGGGCAGGGAGGGTGGACGC]-3' G4-quadruplex DNA (unknown origin) by microscale thermophoresis assay. The series is classed as nucleic-acid assay. The gist of the method:
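Microscale thermophoresis with DNA held constant at 1 µM. Compound serially diluted 3:4 from 10 µM over 12 points. Samples run in standard glass capillaries with LED and laser power both at 20%. KD derived by fitting.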
A general note: MST reads how a fluorescent partner responds to local heating, with and without ligand.

Series [3] has as its system Quadruplex DNA. In words: Binding affinity to 5'-biotin-d [GCTGGGAGAAGGGGGGGCGGCGGGGCAGGGAGGGTGGACGC]-3' G4-quadruplex DNA (unknown origin) assessed as change in melting temperature at 10 uM by CD spectroscopy. Format: nucleic-acid assay. In short, it runs like this:
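Oligomer 2 µM in Tris-HCl pH 7.4, annealed (95 °C for 5 min, slow cooling, 4 °C overnight). Ligand 10 µM. CD ellipticity followed at 263 nm over 25–95 °C; ΔTm taken against DNA alone.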

Series [4] in a line: Binding affinity to 5'-biotin-d [GCGTCCACCCTCCCTGCCCCGCCGCCCCCCCITCTCCCAGC]-3' i-motif DNA (unknown origin) assessed as decrease in positive peak by CD spectroscopy. To be noted: dose 2-10 equiv. The gist of the method: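 CD spectra: oligomers at 2 μM final, in BPES pH 5.5 (i-motif) or Tris-HCl pH 7.4 (G-quadruplex). Samples were annealed (95 °C 5 min, slow cool, 4 °C overnight), then titrated with increasing compound. Spectra were recorded at 25 °C over 230–330 nm in a 1 mm cuvette, buffer-subtracted, averaged and smoothed.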

Series [5] is described as follows: Binding affinity to 5'-FAM-GCGTCCACCCTCCCTGCCCCGCCGCCCCCCCTTCTCCCAGC-TAMRA-3' i-motif DNA (unknown origin) assessed as unfolding i-motif structure by measuring reduction in I585/I518 ratio by FRET assay. Particulars: dose 2-10 equiv. The gist of the method: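 FRET probe: i-motif oligonucleotide dual-labelled with FAM donor and TAMRA acceptor, 10 µM in 30 mM BPES buffer with 1 mM EDTA, KCl, thermally annealed. Compound was added in equal volume at increasing concentrations. Emission was scanned 500–700 nm and corrected for the compound's own signal. Read-out was the I585/I518 ratio, with the titration run at pH 6.2.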

Series [6] concerns MCF7. In words: Binding affinity to wild type PDGFRbeta promoter (unknown origin) in human MCF7 cells assessed as down regulation of PDGFRbeta mRNA expression at 1.25 to 20 uM after 12 hrs by RT-PCR analysis. Particulars: dose 1.25-20 µM. The series is classed as cell-based.
Series [7] has as its system MCF7. Nature of the series: Cytotoxicity against human MCF7 cells assessed as reduction in cell viability after 48 hrs by MTT assay. The series is classed as functional, cell-based. To be noted: MCF7, 48 h. In short, it runs like this:
(§1)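 MTT assay: cells seeded at 5.0 × 10³/well, grown 12 h, then exposed to graded compound concentrations for 48 h at 37 °C/5% CO2. 2.5 mg/mL MTT was added for 4 h, formazan dissolved in DMSO, and absorbance read at 570 nm. Each dose in triplicate; IC50 from percent survival versus negative control.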
(In general: Tetrazolium assays rely on reduction of a dye to a coloured formazan, in cell work by metabolically active cells.)

A further series concerns HEK293. In words: Cytotoxicity against HEK293 cells assessed as reduction in cell viability after 48 hrs by MTT assay. The series is classed as cell-based. To be noted: Homo sapiens, HEK293, 48 h. The gist of the method:
as §1

The test system of series [8] is MCF7. In words: Cytotoxicity against human MCF7 cells assessed as reduction in cell viability after 48 hrs by xcCELLigence RTCA analysis. Particulars: MCF7, 48 h. Format: functional, cell-based. In short, it runs like this: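 xCELLigence RTCA: MCF-7 cells were cultured on E-plates about 16 h, then treated with 0.625, 1.25, 2.5 μM compound or DMSO. Impedance was monitored for 90 h.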

In series [9] the test system is MCF7. In words: Antitumour activity against human MCF7 cells xenografted in nude BALB/c mouse assessed as tumour growth inhibition at 2.5 mg/kg, ip administered for 34 days relative to control. Particulars: 816 h, time 34 day, read-out: TGI. The series is classed as functional. (In xenograft studies the graft and the host belong to different species.)
Series [10] relates to MCF7. Nature of the series: Antitumour activity against human MCF7 cells xenografted in nude BALB/c mouse assessed as tumour growth inhibition at 5 mg/kg, ip administered for 34 days relative to control. Particulars: 816 h, time 34 day, read-out: TGI. The series is classed as functional.
Series [11] has as its system MCF7. In words: Antitumour activity against human MCF7 cells xenografted in nude BALB/c mouse assessed as tumour growth inhibition at 10 mg/kg, ip administered for 34 days relative to control. The series is classed as functional. Particulars: 816 h, time 34 day, read-out: TGI.
In series [12] the test system is MCF7. In words: Antitumour activity against human MCF7 cells xenografted in nude BALB/c mouse assessed as tumour volume at 5 mg/kg, ip administered for 34 days (reference value: 1530 mm3). The series is classed as functional. To be noted: time 34 day.
Series [13] deals with MCF7. In words: Antitumour activity against human MCF7 cells xenografted in nude BALB/c mouse assessed as tumour volume at 10 mg/kg, ip administered for 34 days (reference value: 1530 mm3). Format: functional. To be noted: time 34 day.
The nature of series [14]: Toxicity in nude BALB/c mouse xenografted with human MCF7 cells assessed as liver weight at 2.5 to 10 mg/kg, ip administered for 34 days. The series is classed as organism-based. Particulars: in vivo, 816 h, dose 2.5-10 mg/kg, time 34 day. In short, it runs like this:
(§2)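 Nude BALB/c females bearing subcutaneous MCF-7 xenografts were dosed ip once daily for 34 days at 2.5, 5.0 or 10 mg/kg, with saline vehicle (100 µL) as control. Body weight was recorded every 2 days. After euthanasia by cervical dislocation, heart, liver, spleen and kidney were removed and weighed.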

A short description of series [15]: Toxicity in nude BALB/c mouse xenografted with human MCF7 cells assessed as lung weight at 2.5 to 10 mg/kg, ip administered for 34 days. The series is classed as organism-based. To be noted: in vivo, 816 h, dose 2.5-10 mg/kg, time 34 day.
Series [16] is described as follows: Toxicity in nude BALB/c mouse xenografted with human MCF7 cells assessed as kidney weight at 2.5 to 10 mg/kg, ip administered for 34 days. Format: organism-based. Particulars: in vivo, 816 h, dose 2.5-10 mg/kg, time 34 day. The gist of the method:
as §2

For series [17], the system named is MCF7. In words: Induction apoptosis in human MCF7 cells assessed as viable cells at 2.5 uM incubated for 24 hrs by Annexin-FTTC/PI staining based flow cytometric analysis (reference value: 99.7%). The series is classed as functional. To be noted: read-out: Activity.
Series [18] deals with MCF7. Nature of the series: Induction apoptosis in human MCF7 cells assessed as viable cells at 5 uM incubated for 24 hrs by Annexin-FTTC/PI staining based flow cytometric analysis (reference value: 99.7%). The series is classed as functional. Particulars: read-out: Activity.
In series [19] the test system is MCF7. Nature of the series: Induction apoptosis in human MCF7 cells assessed as early apoptotic cells at 1.25 uM incubated for 24 hrs by Annexin-FTTC/PI staining based flow cytometric analysis (reference value: 0.28%). The series is classed as functional.
Series [20] relates to MCF7. Nature of the series: Induction apoptosis in human MCF7 cells assessed as late apoptotic cells at 1.25 uM incubated for 24 hrs by Annexin-FTTC/PI staining based flow cytometric analysis (reference value: 0%). Format: functional.
The subject of series [21] is MCF7. Nature of the series: Induction apoptosis in human MCF7 cells assessed as late apoptotic cells at 5 uM incubated for 24 hrs by Annexin-FTTC/PI staining based flow cytometric analysis (reference value: 0%). Format: functional.

One may read the Kd as a measure of binding affinity in units of concentration. Lower therefore signals a tighter complex. One may read the ΔTm as the change in melting temperature against a reference sample. A word on the IC50: it is the concentration that gives 50% inhibition. `Cc1ccc2c(c1)c(=O)c1cc(C(=O)NCCCN(C)CCCN3C(=O)c4cccc5c(N6CCN(C)CC6)ccc(c45)C3=O)ccc1n2-c1ccc(C(=O)NCCCN(C)CCCN2C(=O)c3cccc4c(N5CCN(C)CC5)ccc(c34)C2=O)cc1`: the Kd was determined as 3.12 µM in series [1] and 6.11 µM on Quadruplex DNA [2]. In the series on Quadruplex DNA [3], the ΔTm is more than 20 °C. For the same molecule, the Activity entry was “Dose-dependent effect” in series [4]; “Dose-dependent effect” in series [5]; “Dose-dependent effect” in the series with MCF7 [6]; 780 mm3 in the series on MCF7 [12]; 640.2 mm3 in the series with MCF7 [13]; “Non-Toxic” in series [14]. The Activity entry in [15] was “Non-Toxic”; in series [16], “Non-Toxic”; in the series with MCF7 [19], 7.38%; in the series on MCF7 [20] it was 0.8%; in the series with MCF7 [21], 51.1%. Also, the 50% inhibitory concentration (IC50) in the series with MCF7 [7] is 4.69 µM; in the series with HEK293 it was more than 50 µM; in the series on MCF7 [8], 2740 nM. Moreover, the inhibition in vivo at 2.5 mg/kg with MCF7 [9] was found to be 34.9%. Moreover, the inhibition in vivo at 5 mg/kg in the series with MCF7 [10] was determined as 47.6%. In addition, the inhibition in vivo at 10 mg/kg in the series on MCF7 [11] was determined as 56.5%. In addition, in the series on MCF7 [17], the viability at 2.5 µM is 71.4%. For the same molecule, the viability at 5 µM in the series on MCF7 [18] came to 13%.

For the origin of these results see ChEMBL document CHEMBL4715918, “Syntheses and evaluation of acridone-naphthalimide derivatives for regulating oncogene PDGFR-β expression” (Bioorg Med Chem, 2021).
